Source: ChEMBL document CHEMBL1127414 (J Med Chem, 1994)

Columns and labels:
[1] = target: T1, Squalene synthase (Mus musculus) (UniProt P53798); experiment: Tested for the effective dose required for the incorporation of [5-3H]-mevalonolactone into cholesterol by in vivo mouse assay by peroral administration; assay type: functional, organism-based
T1 sequence (whole entry): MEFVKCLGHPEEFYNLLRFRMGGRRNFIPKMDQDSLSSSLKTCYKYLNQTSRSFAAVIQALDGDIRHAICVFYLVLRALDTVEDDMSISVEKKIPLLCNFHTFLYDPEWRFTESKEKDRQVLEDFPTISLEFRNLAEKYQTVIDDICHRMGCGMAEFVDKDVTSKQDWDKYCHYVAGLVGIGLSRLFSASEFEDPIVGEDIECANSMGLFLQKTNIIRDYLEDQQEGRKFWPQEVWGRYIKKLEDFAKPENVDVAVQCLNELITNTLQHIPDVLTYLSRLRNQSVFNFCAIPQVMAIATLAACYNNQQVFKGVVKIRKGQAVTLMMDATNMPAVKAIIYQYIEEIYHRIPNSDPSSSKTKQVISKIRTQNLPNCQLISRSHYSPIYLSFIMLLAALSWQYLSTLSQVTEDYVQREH
Method in brief: (§1)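 Female Swiss Webster mice (~25 g), six per group, dosed po by gavage with inhibitor suspended in 5% emulphor. 30 min later, 0.5 μCi/mouse [5-3H]mevalonolactone in saline given sc. Livers removed 30 min after that and saponified in KOH/EtOH overnight at 55 °C, then petroleum-ether extracted. Nonsaponifiable dpm counted. Compounds first tested at a single dose (typically 12 or 24 mg/kg).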

[2] = system: Mus musculus; experiment: Ability to inhibit the incorporation of [5-3H]-mevalonolactone into cholesterol by in vivo mouse assay by peroral administration at a dose of 24 mg/kg; assay type: functional; details: route oral; method in brief: as §1
[3] = target: T2, Squalene synthase (Rattus norvegicus, UniProt Q02769); experiment: Tested for inhibition against squalene synthase enzyme in rat liver
T2 sequence (Q02769 whole entry): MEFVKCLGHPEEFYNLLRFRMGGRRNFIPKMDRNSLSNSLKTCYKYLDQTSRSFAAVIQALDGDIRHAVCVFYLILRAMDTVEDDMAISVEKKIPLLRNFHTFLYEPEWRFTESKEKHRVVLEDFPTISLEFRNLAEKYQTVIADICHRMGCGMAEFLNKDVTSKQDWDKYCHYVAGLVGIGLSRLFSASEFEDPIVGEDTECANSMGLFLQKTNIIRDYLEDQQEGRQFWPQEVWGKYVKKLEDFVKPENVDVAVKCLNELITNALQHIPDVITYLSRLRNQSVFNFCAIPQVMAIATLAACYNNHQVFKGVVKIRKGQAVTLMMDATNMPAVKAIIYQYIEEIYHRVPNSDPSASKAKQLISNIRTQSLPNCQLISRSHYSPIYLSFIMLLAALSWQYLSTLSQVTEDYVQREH

[4] = target: T3, Squalene synthase (Rattus norvegicus) (UniProt Q02769); experiment: Concentration required to inhibit rat liver squalene synthase enzyme relative to control (L-694,599)
T3 sequence (whole entry): T2 sequence (Q02769 whole entry)
Method in brief: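 Enzyme from rat liver. […] Inhibitors added in DMSO (0.3% final) as 3-fold serial dilutions, usually up to 30 ng/mL (about 40 nM). IC50 read from % inhibition vs log concentration.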

ED50 [1] [mg/kg] | IC50 [3] [nM] | Relative activity [4] | Compound | inhibition in vivo at 24 mg/kg [2] [%]
> 24 |  |  | C=C(CCC12OC(C(=O)O)C(O)(C(=O)O)C(C(=O)O)(O1)[C@H](OC(=O)CCCC)[C@H]2O)[C@@H](OC(C)=O)[C@H](C)Cc1ccccc1 (stereo partly drawn) | 40
11 |  |  | C=C(CCC12OC(C(=O)O)C(O)(C(=O)O)C(C(=O)O)(O1)[C@H](OC(=O)NC)[C@H]2O)[C@@H](OC(C)=O)[C@H](C)Cc1ccccc1 (stereo partly drawn) | 
9 | 3.5 | 0.06 | C=C(CCC12OC(C(=O)O)C(O)(C(=O)O)C(C(=O)O)(O1)[C@H](OC(=O)OC)[C@H]2O)[C@@H](OC(C)=O)[C@H](C)Cc1ccccc1 (stereo partly drawn) | 
24 | 18 | 0.04 | C=C(CCC12OC(C(=O)O)C(O)(C(=O)O)C(C(=O)O)(O1)[C@H](OC(=O)[C@@H](C)CC)[C@H]2O)[C@@H](OC(C)=O)[C@H](C)Cc1ccccc1 (stereo partly drawn) | 
 | 0.14 | 1 | CC(/C=C/CCC(=O)O[C@@H]1[C@@H](O)C2(CCCCC(C)Cc3ccccc3)OC(C(=O)O)C(O)(C(=O)O)C1(C(=O)O)O2)CCCc1ccccc1 (stereo partly drawn) | 8
8 | 10 | 0.05 | C=C(CCC12OC(C(=O)O)C(O)(C(=O)O)C(C(=O)O)(O1)[C@H](OCCC)[C@H]2O)[C@@H](OC(C)=O)[C@H](C)Cc1ccccc1 (stereo partly drawn) | 
20 | 25 | 0.03 | C=C(CCC12OC(C(=O)O)C(O)(C(=O)O)C(C(=O)O)(O1)[C@H](OC(=O)CCCOC)[C@H]2O)[C@@H](OC(C)=O)[C@H](C)Cc1ccccc1 (stereo partly drawn) | 
 | 14 |  | C=C(CCC12OC(C(=O)O)C(O)(C(=O)O)C(C(=O)O)(O1)[C@H](OC(=S)NC(C)C)[C@H]2O)[C@@H](OC(C)=O)[C@H](C)Cc1ccccc1 (stereo partly drawn) | 
4.5 | 9.2 | 0.07 | C=C(CCC12OC(C(=O)O)C(O)(C(=O)O)C(C(=O)O)(O1)[C@H](OC(=O)CCC)[C@H]2O)[C@@H](OC(C)=O)[C@H](C)Cc1ccccc1 (stereo partly drawn) | 
 | 362 | 0.0008 | CCCC(=O)O[C@@H]1[C@@H](O)C2(CCCCCCc3ccccc3)OC(C(=O)O)C(O)(C(=O)O)C1(C(=O)O)O2 (stereo partly drawn) | -6
8 | 17 | 0.04 | C=C(CCC12OC(C(=O)O)C(O)(C(=O)O)C(C(=O)O)(O1)[C@H](OC(=O)NCC1CC1)[C@H]2O)[C@@H](OC(C)=O)[C@H](C)Cc1ccccc1 (stereo partly drawn) | 
 | 137 | 0.002 | CC[C@H](C)C[C@H](C)CCC(=O)O[C@@H]1[C@@H](O)C2(CCCCc3ccccc3)OC(C(=O)O)C(O)(C(=O)O)C1(C(=O)O)O2 (stereo partly drawn) | 
10 | 3 | 0.1 | C=C(CCC12OC(C(=O)O)C(O)(C(=O)O)C(C(=O)O)(O1)[C@H](OC(=O)OC(C)C)[C@H]2O)[C@@H](OC(C)=O)[C@H](C)Cc1ccccc1 (stereo partly drawn) | 
8 | 21 | 0.02 | C=C(CCC12OC(C(=O)O)C(O)(C(=O)O)C(C(=O)O)(O1)[C@H](OC(=O)C(C)C)[C@H]2O)[C@@H](OC(C)=O)[C@H](C)Cc1ccccc1 (stereo partly drawn) | 
 | 0.28 | 0.5 | C=C(CCC12OC(C(=O)O)C(O)(C(=O)O)C(C(=O)O)(O1)[C@H](OC(=O)NCCCCCCCCCCCCCC)[C@H]2O)[C@@H](OC(C)=O)[C@H](C)Cc1ccccc1 (stereo partly drawn) | 12
6 | 14 | 0.05 | C=C(CCC12OC(C(=O)O)C(O)(C(=O)O)C(C(=O)O)(O1)[C@H](OC(=O)NC1CCC1)[C@H]2O)[C@@H](OC(C)=O)[C@H](C)Cc1ccccc1 (stereo partly drawn) | 
6 | 8 | 0.05 | C=C(CCC12OC(C(=O)O)C(O)(C(=O)O)C(C(=O)O)(O1)[C@H](OC(=O)NC(C)C)[C@H]2O)[C@@H](OC(C)=O)[C@H](C)Cc1ccccc1 (stereo partly drawn) | 
> 24 |  |  | C=C(CCC12OC(C(=O)O)C(O)(C(=O)O)C(C(=O)O)(O1)[C@H](OC(=O)N(C)C)[C@H]2O)[C@@H](OC(C)=O)[C@H](C)Cc1ccccc1 (stereo partly drawn) | 

ED50 [1] [mg/kg] | IC50 [3] [nM] | Relative activity [4] | Compound | inhibition in vivo at 24 mg/kg [2] [%]
 | 0.2 | 1 | C=C(CCC12OC(C(=O)O)C(O)(C(=O)O)C(C(=O)O)(O1)[C@H](OCCC[C@@H](C)C[C@@H](C)CC)[C@H]2O)[C@@H](OC(C)=O)[C@H](C)Cc1ccccc1 (stereo partly drawn) | 38
 | 1800 | 0.00014 | CCCC(=O)O[C@@H]1[C@@H](O)C2(CCCCc3cccc4ccccc34)OC(C(=O)O)C(O)(C(=O)O)C1(C(=O)O)O2 (stereo partly drawn) | 
12 | 11 | 0.02 | C=C(CCC12OC(C(=O)O)C(O)(C(=O)O)C(C(=O)O)(O1)[C@H](OC(=O)CC)[C@H]2O)[C@@H](OC(C)=O)[C@H](C)Cc1ccccc1 (stereo partly drawn) | 
9 | 2.3 | 0.09 | C=C(CCC12OC(C(=O)O)C(O)(C(=O)O)C(C(=O)O)(O1)[C@H](OCCC(C)C)[C@H]2O)[C@@H](OC(C)=O)[C@H](C)Cc1ccccc1 (stereo partly drawn) | 
 | 0.8 | 0.25 | C=C(CCC12OC(C(=O)O)C(O)(C(=O)O)C(C(=O)O)(O1)[C@H](OC(=O)NCCC[C@@H](C)C[C@@H](C)CC)[C@H]2O)[C@@H](OC(C)=O)[C@H](C)Cc1ccccc1 (stereo partly drawn) | -2
11 | 3.2 | 0.09 | C=C(CCC12OC(C(=O)O)C(O)(C(=O)O)C(C(=O)O)(O1)[C@H](OC(=O)NC1CC1)[C@H]2O)[C@@H](OC(C)=O)[C@H](C)Cc1ccccc1 (stereo partly drawn) | 
 | 1.2 | 0.08 | C=C(CCC12OC(C(=O)O)C(OCCCCCCCCCCCC)(C(=O)O)C(C(=O)O)(O1)[C@H](O)[C@H]2O)[C@@H](OC(C)=O)[C@H](C)Cc1ccccc1 (stereo partly drawn) | 
 | 9.7 | 0.027 | C=C(CCC12OC(C(=O)O)C(O)(C(=O)O)C(C(=O)O)(O1)[C@H](OC(=O)CCC)[C@H]2O)[C@@H](OC(=O)CCC)[C@H](C)Cc1ccccc1 (stereo partly drawn) | 1
 | 8.8 | 0.03 | C=C(CCC12OC(C(=O)O)C(O)(C(=O)O)C(C(=O)O)(O1)[C@H](OC(=O)CCC)[C@H]2O)[C@@H](OC(=O)CC)[C@H](C)Cc1ccccc1 (stereo partly drawn) | 67
 | 0.26 | 0.77 | C=C(CCC12OC(C(=O)O)C(O)(C(=O)O)C(C(=O)O)(O1)[C@H](OC(=O)OCCC[C@@H](C)C[C@@H](C)CC)[C@H]2O)[C@@H](OC(C)=O)[C@H](C)Cc1ccccc1 (stereo partly drawn) | -4
9 | 9.2 | 0.02 | C=C(CCC12OC(C(=O)O)C(O)(C(=O)O)C(C(=O)O)(O1)[C@H](OC(=O)OCC)[C@H]2O)[C@@H](OC(C)=O)[C@H](C)Cc1ccccc1 (stereo partly drawn) | 
40 | 1.6 | 0.14 | C=C(CCC12OC(C(=O)O)C(O)(C(=O)O)C(C(=O)O)(O1)[C@H](OC(=O)NCc1ccccc1)[C@H]2O)[C@@H](OC(C)=O)[C@H](C)Cc1ccccc1 (stereo partly drawn) | 
11 | 4.3 | 0.13 | C=C(CCC12OC(C(=O)O)C(O)(C(=O)O)C(C(=O)O)(O1)[C@H](OC(=O)CC(C)C)[C@H]2O)[C@@H](OC(C)=O)[C@H](C)Cc1ccccc1 (stereo partly drawn) | 
18 | 36.1 | 0.02 | C=C(CCC12OC(C(=O)O)C(O)(C(=O)O)C(C(=O)O)(O1)[C@H](OC(C)=O)[C@H]2O)[C@@H](OC(C)=O)[C@H](C)Cc1ccccc1 (stereo partly drawn) | 
11 | 16 | 0.02 | C=C(CCC12OC(C(=O)O)C(O)(C(=O)O)C(C(=O)O)(O1)[C@H](OC(=O)NCC)[C@H]2O)[C@@H](OC(C)=O)[C@H](C)Cc1ccccc1 (stereo partly drawn) | 
12 | 2 | 0.08 | C=C(CCC12OC(C(=O)O)C(O)(C(=O)O)C(C(=O)O)(O1)[C@H](OCCCC)[C@H]2O)[C@@H](OC(C)=O)[C@H](C)Cc1ccccc1 (stereo partly drawn) | 
12 | 5.6 | 0.06 | C=C(C)CC(=O)O[C@@H]1[C@@H](O)C2(CCC(=C)[C@@H](OC(C)=O)[C@H](C)Cc3ccccc3)OC(C(=O)O)C(O)(C(=O)O)C1(C(=O)O)O2 (stereo partly drawn) | 
 | 1.8 | 0.144 | CC[C@H](C)C[C@H](C)CCC(=O)O[C@@H]1[C@@H](O)C2(CCCCCCc3ccccc3)OC(C(=O)O)C(O)(C(=O)O)C1(C(=O)O)O2 (stereo partly drawn) | -2
